Measured values published in ChEMBL document CHEMBL3271959, “Comparative stereochemistry in the aziridine ring openings of N-methylmitomycin A and 7-methoxy-1,2-(N-methylaziridino)mitosene” (J Med Chem, 1977).
The source made the active and inactive calls. No cut-off for these calls is given here.

What was measured:
[1] = tested on: Enterobacteria phage lambda; assay: Induction of lambda phage lytic activity in Escherichia coli W1709(lambda) assessed as ratio of plaques in treated culture to control at 3.1 ug/ml preincubated for 90 mins followed by heart infusion broth and glucose addition measured after 120 mins; assay type: functional
[2] = tested on: Enterobacteria phage lambda; assay: Induction of lambda phage lytic activity in Escherichia coli W1709(lambda) assessed as ratio of plaques in treated culture to control at 0.8 ug/ml preincubated for 90 mins followed by heart infusion broth and glucose addition measured after 120 mins; assay type: functional
[3] = tested on: Enterobacteria phage lambda; assay: Induction of lambda phage lytic activity in Escherichia coli W1709(lambda) assessed as ratio of plaques in treated culture to control at 0.003 ug/ml preincubated for 90 mins followed by heart infusion broth and glucose addition measured after 120 mins; assay type: functional
[4] = tested on: Enterobacteria phage lambda; assay: Induction of lambda phage lytic activity in Escherichia coli W1709(lambda) assessed as ratio of plaques in treated culture to control at 0.0125 ug/ml preincubated for 90 mins followed by heart infusion broth and glucose addition measured after 120 mins; assay type: functional
[5] = tested on: Enterobacteria phage lambda; assay: Induction of lambda phage lytic activity in Escherichia coli W1709(lambda) assessed as ratio of plaques in treated culture to control at 0.05 ug/ml preincubated for 90 mins followed by heart infusion broth and glucose addition measured after 120 mins; assay type: functional
Escherichia coli [6] = assay: Toxicity in Escherichia coli W1709(lambda) at 3.1 ug/ml; assay type: organism-based; settings: in vivo
[7] = tested on: Enterobacteria phage lambda; assay: Induction of lambda phage lytic activity in Escherichia coli W1709(lambda) assessed as ratio of plaques in treated culture to control at 0.2 ug/ml preincubated for 90 mins followed by heart infusion broth and glucose addition measured after 120 mins; assay type: functional
Mus musculus [8] = assay: Toxicity in CDF1 mouse allografted with mouse P388 cells assessed as change in weight at 0.2 mg/kg/day administered qd on day 1 and 5 (reference value: 3.4 g); assay type: organism-based; settings: in vivo
Method in brief: (§1)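 Male CDF1 mice were implanted intraperitoneally with 10^6 P388 ascites cells. Treatment was given once daily on days 1 and 5 only. Groups were six mice each. Median survival time was taken for each group.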

Mus musculus [9] = assay: Toxicity in CDF1 mouse allografted with mouse P388 cells assessed as change in weight at 1.6 mg/kg/day administered qd on day 1 and 5 (reference value: 3.4 g); assay type: organism-based; settings: in vivo; method in brief: as §1
P388 [10] = assay: Antitumor activity against mouse P388 cells allografted in CDF1 mouse assessed as effect on median survival time at 0.4 mg/kg/day administered qd on day 1 and 5 relative to control; assay type: functional; method in brief: as §1
Mus musculus [11] = assay: Toxicity in CDF1 mouse allografted with mouse P388 cells assessed as change in weight at 0.8 mg/kg/day administered qd on day 1 and 5 (reference value: 3.4 g); assay type: organism-based; settings: in vivo; method in brief: as §1
Mus musculus [12] = assay: Toxicity in CDF1 mouse allografted with mouse P388 cells assessed as change in weight at 0.4 mg/kg/day administered qd on day 1 and 5 (reference value: 3.4 g); assay type: organism-based; settings: in vivo; method in brief: as §1
P388 [13] = assay: Antitumor activity against mouse P388 cells allografted in CDF1 mouse assessed as mouse survival at 1.6 mg/kg/day administered qd on day 1 and 5 measured on day 5; assay type: functional, organism-based; method in brief: as §1
P388 [14] = assay: Antitumor activity against mouse P388 cells allografted in CDF1 mouse assessed as effect on median survival time at 1.6 mg/kg/day administered qd on day 1 and 5 relative to control; assay type: functional; method in brief: as §1
P388 [15] = assay: Antitumor activity against mouse P388 cells allografted in CDF1 mouse assessed as mouse survival at 0.8 mg/kg/day administered qd on day 1 and 5 measured on day 30; assay type: functional, organism-based; method in brief: as §1
P388 [16] = assay: Antitumor activity against mouse P388 cells allografted in CDF1 mouse assessed as effect on median survival time at 0.8 mg/kg/day administered qd on day 1 and 5 relative to control; assay type: functional; method in brief: as §1
P388 [17] = assay: Antitumor activity against mouse P388 cells allografted in CDF1 mouse assessed as mouse survival at 0.4 mg/kg/day administered qd on day 1 and 5 measured on day 5; assay type: functional, organism-based; method in brief: as §1
Mus musculus [18] = assay: Toxicity in CDF1 mouse allografted with mouse P388 cells assessed as change in weight at 3.2 mg/kg/day administered qd on day 1 and 5 (reference value: 3.4 g); assay type: organism-based; settings: in vivo; method in brief: as §1
P388 [19] = assay: Antitumor activity against mouse P388 cells allografted in CDF1 mouse assessed as effect on median survival time at 3.2 mg/kg/day administered qd on day 1 and 5 relative to control; assay type: functional; method in brief: as §1
P388 [20] = assay: Antitumor activity against mouse P388 cells allografted in CDF1 mouse assessed as mouse survival at 0.8 mg/kg/day administered qd on day 1 and 5 measured on day 5; assay type: functional, organism-based; method in brief: as §1
P388 [21] = assay: Antitumor activity against mouse P388 cells allografted in CDF1 mouse assessed as mouse survival at 0.2 mg/kg/day administered qd on day 1 and 5 measured on day 30; assay type: functional, organism-based; method in brief: as §1
P388 [22] = assay: Antitumor activity against mouse P388 cells allografted in CDF1 mouse assessed as mouse survival at 3.2 mg/kg/day administered qd on day 1 and 5 measured on day 30; assay type: functional, organism-based; method in brief: as §1
P388 [23] = assay: Antitumor activity against mouse P388 cells allografted in CDF1 mouse assessed as mouse survival at 0.4 mg/kg/day administered qd on day 1 and 5 measured on day 30; assay type: functional, organism-based; method in brief: as §1
P388 [24] = assay: Antitumor activity against mouse P388 cells allografted in CDF1 mouse assessed as mouse survival at 1.6 mg/kg/day administered qd on day 1 and 5 measured on day 30; assay type: functional, organism-based; method in brief: as §1
P388 [25] = assay: Antitumor activity against mouse P388 cells allografted in CDF1 mouse assessed as mouse survival at 0.1 mg/kg/day administered qd on day 1 and 5 measured on day 5; assay type: functional, organism-based; method in brief: as §1
Mus musculus [26] = assay: Toxicity in CDF1 mouse allografted with mouse P388 cells assessed as change in weight at 0.1 mg/kg/day administered qd on day 1 and 5 (reference value: 3.4 g); assay type: organism-based; settings: in vivo; method in brief: as §1
Escherichia coli [27] = assay: Toxicity in Escherichia coli W1709(lambda) at 0.05 ug/ml; assay type: organism-based; settings: in vivo
P388 [28] = assay: Antitumor activity against mouse P388 cells allografted in CDF1 mouse assessed as mouse survival at 0.2 mg/kg/day administered qd on day 1 and 5 measured on day 5; assay type: functional, organism-based; method in brief: as §1
P388 [29] = assay: Antitumor activity against mouse P388 cells allografted in CDF1 mouse assessed as effect on median survival time at 0.2 mg/kg/day administered qd on day 1 and 5 relative to control; assay type: functional; method in brief: as §1
P388 [30] = assay: Antitumor activity against mouse P388 cells allografted in CDF1 mouse assessed as mouse survival at 3.2 mg/kg/day administered qd on day 1 and 5 measured on day 5; assay type: functional, organism-based; method in brief: as §1
Escherichia coli [31] = assay: Toxicity in Escherichia coli W1709(lambda) at 0.0125 ug/ml; assay type: organism-based; settings: in vivo
P388 [32] = assay: Antitumor activity against mouse P388 cells allografted in CDF1 mouse assessed as effect on median survival time at 0.1 mg/kg/day administered qd on day 1 and 5 relative to control; assay type: functional; method in brief: as §1
P388 [33] = assay: Antitumor activity against mouse P388 cells allografted in CDF1 mouse assessed as mouse survival at 0.1 mg/kg/day administered qd on day 1 and 5 measured on day 30; assay type: functional, organism-based; method in brief: as §1
Escherichia coli [34] = assay: Toxicity in Escherichia coli W1709(lambda) at 0.2 ug/ml; assay type: organism-based; settings: in vivo
Method in brief: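 Screened for induction of lytic activity by lambda-bacteriophage lysogenic in Escherichia coli, at 3.1, 0.8, 0.2, 0.05, 0.0125 and 0.003 ug/mL. The read-out was the ratio of plaques induced by the test compound to plaques in an untreated control. Wells where the compound was toxic to the culture were scored "T" instead of a ratio.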

P388 [35] = assay: Antitumor activity against mouse P388 cells allografted in CDF1 mouse assessed as effect on median survival time at 6.4 mg/kg/day administered qd on day 1 and 5 relative to control; assay type: functional; method in brief: as §1
P388 [36] = assay: Antitumor activity against mouse P388 cells allografted in CDF1 mouse assessed as mouse survival at 6.4 mg/kg/day administered qd on day 1 and 5 measured on day 30; assay type: functional, organism-based; method in brief: as §1
Escherichia coli [37] = assay: Toxicity in Escherichia coli W1709(lambda) at 0.8 ug/ml; assay type: organism-based; settings: in vivo
P388 [38] = assay: Antitumor activity against mouse P388 cells allografted in CDF1 mouse assessed as mouse survival at 6.4 mg/kg/day administered qd on day 1 and 5 measured on day 5; assay type: functional, organism-based; method in brief: as §1
Mus musculus [39] = assay: Toxicity in CDF1 mouse allografted with mouse P388 cells assessed as change in weight at 6.4 mg/kg/day administered qd on day 1 and 5 (reference value: 3.4 g); assay type: organism-based; settings: in vivo; method in brief: as §1

Row | SMILES | T/C [1] | T/C [2] | T/C [3] | T/C [4] | T/C [5] | Activity (Mus musculus [8]) [g] | Activity (Mus musculus [9]) [g] | T/C (P388 [10]) [%] | Activity (Mus musculus [11]) [g] | Activity (Mus musculus [12]) [g] | Activity (P388 [13]) | T/C (P388 [14]) [%] | T/C (P388 [16]) [%] | Activity (P388 [17]) | Activity (Mus musculus [18]) [g] | T/C (P388 [19]) [%] | Activity (P388 [20]) | Activity (P388 [21]) | Activity (P388 [23]) | Activity (P388 [24]) | further results
1 | COC1=C(C)C(=O)c2c(c(COC(N)=O)c3n2C[C@H]2[C@@H]3N2C)C1=O (some centres not stated) | 35.4 | 38.8 | 0.8 | 3 | 3.4 |  |  |  |  |  |  |  |  |  |  |  |  |  |  |  | Activity (Escherichia coli [6]): Toxic
2 | COC1=C(C)C(=O)c2c(c(COC(N)=O)c3n2CCC3O)C1=O (racemic) | 6.9 | 2.9 |  |  |  |  |  |  |  |  |  |  |  |  |  |  |  |  |  |  | 
3 | CN[C@@H]1Cn2c3c(c(COC(N)=O)c2[C@@H]1O)C(=O)C(OC)=C(C)C3=O (relative stereo) | 22.4 | 4.4 |  |  |  |  |  |  |  |  |  |  |  |  |  |  |  |  |  |  | T/C [7]: 2; Activity (Escherichia coli [6]): Toxic
4 | CN[C@@H]1Cn2c3c(c(COC(N)=O)c2[C@H]1O)C(=O)C(OC)=C(C)C3=O (relative stereo) | 7 | 2.4 |  |  |  |  |  |  |  |  |  |  |  |  |  |  |  |  |  |  | 
5 | COC1=C(C)C(=O)C2=C(C1=O)[C@@H](COC(N)=O)[C@@]1(OC)[C@H]3N[C@H]3CN21 [MITOMYCIN A] |  |  | 7.4 | 31.1 |  | 0.1 | -3.1 | 140 | -2.6 | -0.4 | Active | 165 | 155 | Active | -2.1 | 180 | Active | inactive | inactive | inactive | Activity (P388 [15]): inactive; Activity (P388 [22]): inactive; Activity (P388 [25]): Active; Activity (Mus musculus [26]): 0.3 g; Activity (Escherichia coli [27]): Toxic; Activity (P388 [28]): Active; T/C (P388 [29]): 130%; Activity (P388 [30]): Active; Activity (Escherichia coli [31]): Toxic; T/C (P388 [32]): 120%; Activity (P388 [33]): inactive
6 | CO[C@@]12[C@H](COC(N)=O)C3=C(C(=O)C(C)=C(N)C3=O)N1C[C@@H]1N[C@@H]12 [MITOMYCIN] |  |  | 2.7 | 6.6 | 17.6 | 0.3 | 0.1 | 130 | -0.8 | 0 | Active | 175 | 175 | Active | -2.3 | 270 | Active | inactive | inactive | inactive | Activity (P388 [25]): Active; Activity (Mus musculus [26]): 0 g; Activity (Escherichia coli [27]): Toxic; Activity (P388 [28]): Active; T/C (P388 [29]): 125%; Activity (Escherichia coli [34]): Toxic; Activity (P388 [30]): Active; T/C (P388 [32]): 120%; Activity (P388 [33]): inactive
7 | COC1=C(C)C(=O)C2=C(C1=O)[C@@H](COC(N)=O)[C@@]1(OC)[C@@H]3[C@H](CN21)N3C (some centres not stated) [N-METHYL-MITOMYCIN A] |  |  | 1.8 | 3.7 | 8.2 | 0.3 | -1.6 | 130 | -0.3 | 0.9 | Active | 145 | 145 | Active | -3.1 | 180 | Active | inactive | inactive | inactive | T/C (P388 [35]): 165%; Activity (P388 [36]): inactive; Activity (Escherichia coli [37]): Toxic; Activity (P388 [15]): inactive; Activity (P388 [38]): Active; T/C [7]: 21.2; Activity (P388 [28]): Active; T/C (P388 [29]): 115%; Activity (P388 [30]): Active; Activity (Mus musculus [39]): -2.4 g
